In the library only some 1.5% were active in any assay of this set; here they are far more common.
APJ agonist: agonists of human apelin receptor APJ, primary screen, CHO-K1 cells, PathHunter beta-arrestin, luminescence; P35414; 0% DMSO wells, 100% apelin; activation, % at 20 µM; 330,000 compounds, 0.11% hits;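 active = activation more than six SD over the plate average, tested at 20 µM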;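 note: 0% = DMSO alone and 100% = apelin-13 at 10 nM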
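Test system – PathHunter CHO-K1 APJ (AGTRL-1) beta-arrestin reporter cells · Input – 1000 cells/well · Compound – single test compound dose, 20 µM final, 1% DMSO · Times – compound stimulation 90 min at 25 °C, detection 60 min · Technique – beta-gal luminescence · Read-out basis – APJ–arrestin association signal · Control set – negative DMSO alone, positive Apelin-13 at 10 nM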
CXCR6 block: CXCR6 receptor inhibitors, primary screen, cell-based, beta-arrestin, luminescence, CHO-K1 PathHunter, 1536-well; C-X-C chemokine receptor type 6 (Homo sapiens), O00574; inhibition, % at 20 µM; 360,000 compounds, 0.36% hits; AID 602244, 2012; in the data active = inhibition above about 34%, passing the limit was not always enough;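 note: antagonist mode with CXCL16 agonist at 10 nM final; 0% = 10 nM CXCL16 with DMSO and 100% = unstimulated wells without agonist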
Target sequence (O00574 whole entry, looked up): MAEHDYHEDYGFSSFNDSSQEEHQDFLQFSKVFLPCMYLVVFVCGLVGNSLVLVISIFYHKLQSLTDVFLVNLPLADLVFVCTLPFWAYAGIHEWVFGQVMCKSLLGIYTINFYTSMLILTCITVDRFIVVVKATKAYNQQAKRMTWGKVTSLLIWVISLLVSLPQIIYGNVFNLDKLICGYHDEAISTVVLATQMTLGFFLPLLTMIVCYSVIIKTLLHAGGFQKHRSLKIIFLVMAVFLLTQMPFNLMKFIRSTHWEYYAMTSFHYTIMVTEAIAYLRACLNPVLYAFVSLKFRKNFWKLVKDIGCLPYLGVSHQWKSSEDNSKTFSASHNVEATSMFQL
CCR6 antagonist: CCR6 receptor antagonists, primary screen, cell-based, CHO-K1, luminescence, beta-arrestin, uHTS | 340,000 compounds, 0.49% hits | CHO-K1 CCR6 PathHunter beta-arrestin, CCL20-stimulated | inhibition, % at 20 µM;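 active = compounds whose inhibition of the agonist-driven luminescence signal at 20 µM reaches about 50%, limit read from the data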;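 note: cells stimulated with CCL20 at 14 nM final; plate controls were DMSO with CCL20 for no effect and DMSO without agonist for full effect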
EBI2 block: EBI2 receptor antagonists, beta-arrestin recruitment, primary screen, cell-based, luminescence, 7a,25-OHC stimulation, uHTS. G-protein coupled receptor 183 (Homo sapiens), P32249. 7a,25-OHC stimulated. inhibition, % at 5 µM. 360,000 compounds, 0.81% hits. AID 651636, 2012; in the data active = inhibition above about 38%;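 note: enzyme fragment complementation signal reports receptor beta-arrestin coupling in cells; 0% = agonist plus DMSO wells and 100% = wells without agonist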
APJ antag: antagonists of human apelin receptor APJ, primary screen, CHO-K1 cells, beta-arrestin complementation, luminescence | 330,000 compounds, 0.32% hits | inhibition, % at 20 µM | P35414 | AID 2521, 2010;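 active = inhibition above about 40% at 20 µM, limit read from the data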;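 note: cells challenged with 10 nM apelin-13 agonist together with compound; plate controls were apelin-13 plus DMSO wells for no effect and DMSO wells lacking apelin-13 for full effect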
The depositor's hits bear a star; nt = not tested or not shown.

SMILES	APJ agonist	CXCR6 block	CCR6 antagonist	EBI2 block	APJ antag
Cn1ccnc1Sc1cc(NCCCO)c([N+](=O)[O-])c2nonc12	-3	40	23	-17	38
N#CC1=C(N)C(C#N)(C#N)C(c2ccncc2)C2CN(C(=O)OCc3ccccc3)CC=C12 (centres undefined)	-8	23	56*	14	16
Cc1cccc(C(=O)OCC(=O)NC(=O)c2ccccc2)c1O	-2	3	12	-3	4
Cc1ccc(CNS(=O)(=O)c2ccc3c(c2)NC(=O)C(C)S3)cc1 (centres undefined)	-7	-6	7	7	0
Nc1ccc(C(=O)N/N=C\c2cc(N=Nc3cccc4ccccc34)ccc2O)cc1	-5	28	59*	10	31
O=[N+]([O-])c1ccc(/C=N/n2c(C3CCCCC3)n[nH]c2=S)cc1	-2	20	56*	12	16
COc1ccc2cc(/C(C)=N/NC(=O)c3cc(C)oc3C)ccc2c1	nt	3	nt	-7	nt
CC1CC(C)CN(C(=O)COC(=O)c2ccc3c(c2)OCCO3)C1 (centres undefined)	-4	-2	10	-7	-2
CCN(C(=O)COC(=O)c1cccnc1SC)C1CCCCC1	-1	-6	4	13	8
O=C(OCC(=O)c1ccc(S(=O)(=O)N2CCCC2)cc1)C1=COCCO1	-9	27	53*	1	27
CC(=O)Oc1oc(-c2ccccc2)nc1/C=N/c1ccccn1	-3	21	51*	-12	26
CCCCCCCCCCCCCCC[C@@H](O)[C@@H](N)CO	nt	15	68*	12	nt
O=C(O/N=C/c1ccc(Br)cc1)c1ccc(F)cc1	-2	3	11	3	-3
CCC(CO)Oc1cc(NC(=O)c2ccccc2Cl)c2ncn(C(C)C)c2c1 (centres undefined)	-1	-9	2	3	5
CN(C)c1ccc(-c2cc(NC=O)c3ncc(-c4ccc(F)c(Cl)c4)n3c2)cc1	nt	2	nt	13	nt
COc1cccc(OCc2cc(C(=O)N(C)Cc3nccn3C)no2)c1	-2	4	-6	-2	0
COc1ccc(CCN2CC(C(=O)Nc3cc(F)ccc3F)CC2=O)cc1OC (centres undefined)	-7	-9	2	1	-6
c1cc2c(cc1C1CCCCC1)c1c3n2CCCNC3CCC1 (centres undefined)	0	4	71*	-17	-4
CC1=NN(c2ccc(C(=O)O)cc2)C(=O)/C1=C/c1ccc(-c2ccccc2F)o1	8	7	nt	41	17
Cc1[nH]n(C(N)=S)c(=O)c1N=Nc1cccc(C(F)(F)F)c1	-7	10	21	9	18
CC(C)C(=O)N1CCCCCCN1C(=O)C(C)C	nt	6	nt	0	nt
Cn1ccnc1SCC(=O)N1CCN(S(=O)(=O)c2ccccc2)CC1	-1	-1	9	1	-9
Cn1c(=O)c([N+](=O)[O-])c(Cl)c2ccccc21	nt	88*	101*	16	nt
N#C/C(=C\c1cc2c(cc1Br)OCO2)c1ccc(C(=O)O)cc1	-1	-1	7	2	-17
O=C(Nc1cccc([N+](=O)[O-])c1)Nc1cccc([N+](=O)[O-])c1	-4	23	36	8	16
SMILES	APJ agonist	CXCR6 block	CCR6 antagonist	EBI2 block	APJ antag
Cc1csc(N/N=C/c2ccccn2)n1	-1	23	60*	0	12
COc1ccc(-c2cc(=O)oc3cc(OC(C)C(=O)NCCCn4ccnc4)ccc23)cc1 (centres undefined)	-2	6	-3	8	16
Cc1ccc(C(CCN(Cc2ccccc2)C(=O)c2ccco2)c2ccco2)cc1 (centres undefined)	-1	16	52*	-1	0
O=C(Nc1ccccc1)C1=C(c2ccccc2)S(=O)(=O)CCS1(=O)=O	nt	38	51*	31	nt
CC(=O)[C@]1(O)Cc2c(O)c3c(c(O)c2[C@@H](O[C@H]2C[C@H](N)[C@H](O)[C@H](C)O2)C1)C(=O)c1ccccc1C3=O	-3	nt	81*	nt	36
CC1=C(C(=O)N2CCCCCC2)CC(CC(=O)NC2CCCC2)C(=O)N1Cc1ccc(C(C)(C)C)cc1 (centres undefined)	nt	4	nt	12	nt
CC1(C)C2CC=C(/C=N/NC(=S)Nc3cccnc3)C1C2 (centres undefined)	-4	-1	14	-8	28
O=C(/C=C/c1ccc(N2CCC(c3ccccc3)=N2)cc1)c1ccccc1	-2	nt	11	nt	5
CCC(/C=C1\Sc2ccc(OC)cc2N1CC)=C\c1sc2ccc(OC)cc2[n+]1CCCS(=O)(=O)[O-]	-3	11	77*	-10	18
CCN(CC)c1ccc(/C=C(/C#N)c2nc3ccc(C)cc3[nH]2)c(OC(C)C)c1	-6	22	52*	35	27
CCOc1ccccc1N1CCN(C(=O)c2ccc3[nH]c4c(c3c2)CCCC4)CC1	-4	-2	1	-2	3
Nc1ccc2c(c1)Cc1c(F)cccc1-2	nt	-14	-13	6	nt
COC1=C(Br)C(=O)c2nc(C)ccc2C1=O	nt	44*	nt	-21	nt
O=c1oc(-c2cccc(Cl)c2)nc2c1cnn2-c1ccccc1	-3	17	9	20	13
CCOC(=O)c1cnc(-n2nc(C)cc2C)nc1NC(C)c1ccccc1 (centres undefined)	-6	29	41	51*	25
O=C(NCc1ccccc1)c1ccccc1	nt	-5	13	-6	nt
C=C(C)COc1ccc(-c2nc(N)nc(C)c2Oc2ccccc2OC)c(O)c1	-3	6	-9	12	10
CCOc1ccc2oc(C(=O)N3CCN(c4ccccn4)CC3)c(C)c2c1	4	-2	8	63*	9
COc1ccc(OCc2cc(C(=O)NCc3nc(C)cs3)no2)c(Cl)c1	-8	9	17	9	-47
CN(C)CCC(=O)N1C/C(=C/c2ccccc2)C(=O)/C(=C\c2ccccc2)C1	nt	66*	78*	39	nt
O=C(CSc1ccccc1)N1CCN(S(=O)(=O)c2ccccc2F)CC1	0	-4	15	24	16
N#C/C(=C(/O)c1ccc([N+](=O)[O-])s1)c1nc2ccccc2[nH]1	1	33	63*	20	18
O=C(NCCOc1ccccc1)c1cc([N+](=O)[O-])ccc1N1CCOCC1	-2	6	15	59*	-38
Cc1ccc(-n2sc3ccccc3c2=O)cc1	1	0	52*	10	-33
CCC(=O)NCCc1c[nH]c2ccccc12	-1	-8	17	-6	6
CN(C)C(=O)c1ccc(NC(=O)COC(=O)C2(c3ccccc3)CCCC2)cc1	-2	0	12	-50	4
COc1ccccc1CNC(=O)COC(=O)c1cc(-c2ccco2)nc2ccccc12	-5	17	50*	-3	16
COc1ccc(-n2nc(C(=O)c3cccs3)cc(-c3nc4ccccc4[nH]3)c2=N)cc1	-8	10	-11	53*	13
